In ChEMBL document CHEMBL4680220, “Synthesis and biological evaluation of acridine-based histone deacetylase inhibitors as multitarget agents against Alzheimer's disease” (Eur J Med Chem, 2020):

Legend:
[1] = target: Histone deacetylase 9 (Homo sapiens, UniProt Q9UKV0); assay: Inhibition of recombinant human C-terminal His-tagged HDAC9 (604 to 1066 residues) expressed in baculovirus infected Sf9 cells using fluorogenic HDAC 2A substrate preincubated for 5 mins followed by substrate addition and measured after 30 mins by fluorescence assay
Sequence of Histone deacetylase 9 (Q9UKV0 whole entry, the tested form may be a part): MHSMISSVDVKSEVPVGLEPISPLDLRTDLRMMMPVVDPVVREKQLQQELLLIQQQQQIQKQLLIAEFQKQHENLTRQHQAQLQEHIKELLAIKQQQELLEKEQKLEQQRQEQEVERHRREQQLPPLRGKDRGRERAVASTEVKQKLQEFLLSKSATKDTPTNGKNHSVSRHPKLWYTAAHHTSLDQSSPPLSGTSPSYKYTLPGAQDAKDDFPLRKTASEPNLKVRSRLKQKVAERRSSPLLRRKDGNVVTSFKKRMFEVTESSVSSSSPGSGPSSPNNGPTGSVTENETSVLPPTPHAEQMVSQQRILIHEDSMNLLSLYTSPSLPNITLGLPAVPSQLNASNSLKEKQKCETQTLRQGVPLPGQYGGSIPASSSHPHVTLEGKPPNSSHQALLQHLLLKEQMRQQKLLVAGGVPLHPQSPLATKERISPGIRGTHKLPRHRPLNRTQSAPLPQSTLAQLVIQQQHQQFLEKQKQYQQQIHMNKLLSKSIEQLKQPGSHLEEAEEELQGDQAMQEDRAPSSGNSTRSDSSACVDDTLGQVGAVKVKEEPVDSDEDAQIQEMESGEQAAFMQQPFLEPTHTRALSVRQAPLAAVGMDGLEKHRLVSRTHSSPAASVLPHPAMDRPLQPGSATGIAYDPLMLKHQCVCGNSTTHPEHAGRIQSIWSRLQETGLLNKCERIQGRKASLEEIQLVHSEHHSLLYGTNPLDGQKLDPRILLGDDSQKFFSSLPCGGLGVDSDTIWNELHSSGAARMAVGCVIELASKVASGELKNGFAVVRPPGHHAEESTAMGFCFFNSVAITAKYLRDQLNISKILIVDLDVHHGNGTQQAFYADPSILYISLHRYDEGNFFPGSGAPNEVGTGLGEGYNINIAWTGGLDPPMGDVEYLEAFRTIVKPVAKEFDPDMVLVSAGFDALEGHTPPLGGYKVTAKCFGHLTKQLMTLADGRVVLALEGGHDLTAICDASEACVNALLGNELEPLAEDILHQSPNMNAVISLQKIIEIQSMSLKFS

[2] = target: Class 1 histone deacetylase (Homo sapiens, UniProt Q13547+O15379+Q92769+Q9BY41); assay: Inhibition of class 1 HDAC in human HeLa cell nuclear extract using Boc-Lys(Ac)-AMC as substrate preincubated for 5 mins followed by substrate addition and measured after 30 mins by fluorescence assay; type: cell-based
[3] = target: T1, Protein deacetylase HDAC6 (Homo sapiens, UniProt Q9UBN7); assay: Inhibition of recombinant human full-length N-terminal GST-tagged HDAC6 expressed in baculovirus infected Sf9 insect cells using Boc-Lys(Ac)-AMC as substrate preincubated for 5 mins followed by substrate addition and measured after 30 mins by fluorescence assay
T1 sequence (Q9UBN7 whole entry): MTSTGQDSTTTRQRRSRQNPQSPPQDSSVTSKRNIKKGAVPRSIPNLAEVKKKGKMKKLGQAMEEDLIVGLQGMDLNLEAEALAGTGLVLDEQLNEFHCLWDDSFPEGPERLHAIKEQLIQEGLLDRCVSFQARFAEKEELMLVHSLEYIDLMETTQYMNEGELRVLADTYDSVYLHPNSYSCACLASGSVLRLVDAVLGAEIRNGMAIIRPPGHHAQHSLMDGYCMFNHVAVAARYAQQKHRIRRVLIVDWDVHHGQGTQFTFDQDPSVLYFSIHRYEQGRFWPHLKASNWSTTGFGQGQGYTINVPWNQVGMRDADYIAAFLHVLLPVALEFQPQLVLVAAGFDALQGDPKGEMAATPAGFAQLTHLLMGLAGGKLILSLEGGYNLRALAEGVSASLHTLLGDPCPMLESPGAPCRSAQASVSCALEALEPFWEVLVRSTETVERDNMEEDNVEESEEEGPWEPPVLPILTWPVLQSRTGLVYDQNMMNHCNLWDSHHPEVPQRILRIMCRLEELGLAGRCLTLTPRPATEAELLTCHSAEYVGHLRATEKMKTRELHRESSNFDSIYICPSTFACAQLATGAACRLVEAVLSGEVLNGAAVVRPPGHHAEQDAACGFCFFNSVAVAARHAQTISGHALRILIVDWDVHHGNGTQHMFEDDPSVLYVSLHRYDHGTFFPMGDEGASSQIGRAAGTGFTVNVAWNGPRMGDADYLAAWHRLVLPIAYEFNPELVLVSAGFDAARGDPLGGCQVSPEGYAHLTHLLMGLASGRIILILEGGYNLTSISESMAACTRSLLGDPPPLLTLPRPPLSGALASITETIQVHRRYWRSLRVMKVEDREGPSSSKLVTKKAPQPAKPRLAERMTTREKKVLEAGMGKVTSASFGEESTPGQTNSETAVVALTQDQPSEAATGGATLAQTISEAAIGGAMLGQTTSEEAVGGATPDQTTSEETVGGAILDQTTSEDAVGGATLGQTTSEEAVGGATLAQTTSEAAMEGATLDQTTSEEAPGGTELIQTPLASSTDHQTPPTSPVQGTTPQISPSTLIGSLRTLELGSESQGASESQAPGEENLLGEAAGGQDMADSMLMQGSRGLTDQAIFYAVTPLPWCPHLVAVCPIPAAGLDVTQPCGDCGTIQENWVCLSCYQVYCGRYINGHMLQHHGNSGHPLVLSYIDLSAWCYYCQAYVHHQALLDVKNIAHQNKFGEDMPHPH

[4] = target: Histone deacetylase 5 (Homo sapiens, UniProt Q9UQL6); assay: Inhibition of recombinant human C-terminal His-tagged HDAC5 (656 to 1122 residues) expressed in baculovirus infected Sf9 insect cells using fluorogenic HDAC 2A substrate preincubated for 5 mins followed by substrate addition and measured after 30 mins by fluorescence assay
Sequence of Histone deacetylase 5 (Q9UQL6 whole entry, the tested form may be a part): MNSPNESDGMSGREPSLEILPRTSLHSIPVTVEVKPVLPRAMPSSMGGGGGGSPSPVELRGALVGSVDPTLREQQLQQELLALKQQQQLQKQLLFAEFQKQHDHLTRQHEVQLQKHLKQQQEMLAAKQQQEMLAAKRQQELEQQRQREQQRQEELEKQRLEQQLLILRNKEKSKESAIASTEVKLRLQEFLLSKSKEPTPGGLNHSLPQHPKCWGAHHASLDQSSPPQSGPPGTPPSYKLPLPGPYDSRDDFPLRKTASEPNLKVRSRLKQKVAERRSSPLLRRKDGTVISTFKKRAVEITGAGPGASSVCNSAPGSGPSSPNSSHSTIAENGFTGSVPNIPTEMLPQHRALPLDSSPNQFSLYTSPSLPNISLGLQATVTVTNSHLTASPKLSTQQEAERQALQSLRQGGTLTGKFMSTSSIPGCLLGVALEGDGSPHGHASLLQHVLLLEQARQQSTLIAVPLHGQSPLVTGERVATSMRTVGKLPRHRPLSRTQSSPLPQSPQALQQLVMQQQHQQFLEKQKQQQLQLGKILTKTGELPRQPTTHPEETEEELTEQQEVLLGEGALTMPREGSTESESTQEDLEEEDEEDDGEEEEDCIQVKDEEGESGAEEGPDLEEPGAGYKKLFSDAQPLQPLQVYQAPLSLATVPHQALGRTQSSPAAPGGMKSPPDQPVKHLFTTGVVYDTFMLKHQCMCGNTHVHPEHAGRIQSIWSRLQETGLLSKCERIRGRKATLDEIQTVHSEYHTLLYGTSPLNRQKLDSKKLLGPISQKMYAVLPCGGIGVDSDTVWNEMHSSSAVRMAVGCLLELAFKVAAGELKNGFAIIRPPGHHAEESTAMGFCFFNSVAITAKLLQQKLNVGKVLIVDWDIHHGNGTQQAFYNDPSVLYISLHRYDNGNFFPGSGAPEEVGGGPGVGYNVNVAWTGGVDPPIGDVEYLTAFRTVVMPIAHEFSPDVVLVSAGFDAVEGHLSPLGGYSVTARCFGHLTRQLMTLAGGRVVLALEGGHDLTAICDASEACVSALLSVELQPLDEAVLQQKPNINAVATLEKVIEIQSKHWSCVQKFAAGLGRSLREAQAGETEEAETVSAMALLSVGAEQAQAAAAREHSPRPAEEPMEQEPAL

[5] = target: Histone deacetylase 4 (Homo sapiens, UniProt P56524); assay: Inhibition of recombinant human N-terminal GST-tagged/C-terminal His-tagged HDAC4 (627 to 1084 residues) expressed in baculovirus expression system using Boc-Lys(TFA)-AMC as substrate preincubated for 5 mins followed by substrate addition and measured after 30 mins by fluorescence assay
Sequence of Histone deacetylase 4 (P56524 whole entry, the tested form may be a part): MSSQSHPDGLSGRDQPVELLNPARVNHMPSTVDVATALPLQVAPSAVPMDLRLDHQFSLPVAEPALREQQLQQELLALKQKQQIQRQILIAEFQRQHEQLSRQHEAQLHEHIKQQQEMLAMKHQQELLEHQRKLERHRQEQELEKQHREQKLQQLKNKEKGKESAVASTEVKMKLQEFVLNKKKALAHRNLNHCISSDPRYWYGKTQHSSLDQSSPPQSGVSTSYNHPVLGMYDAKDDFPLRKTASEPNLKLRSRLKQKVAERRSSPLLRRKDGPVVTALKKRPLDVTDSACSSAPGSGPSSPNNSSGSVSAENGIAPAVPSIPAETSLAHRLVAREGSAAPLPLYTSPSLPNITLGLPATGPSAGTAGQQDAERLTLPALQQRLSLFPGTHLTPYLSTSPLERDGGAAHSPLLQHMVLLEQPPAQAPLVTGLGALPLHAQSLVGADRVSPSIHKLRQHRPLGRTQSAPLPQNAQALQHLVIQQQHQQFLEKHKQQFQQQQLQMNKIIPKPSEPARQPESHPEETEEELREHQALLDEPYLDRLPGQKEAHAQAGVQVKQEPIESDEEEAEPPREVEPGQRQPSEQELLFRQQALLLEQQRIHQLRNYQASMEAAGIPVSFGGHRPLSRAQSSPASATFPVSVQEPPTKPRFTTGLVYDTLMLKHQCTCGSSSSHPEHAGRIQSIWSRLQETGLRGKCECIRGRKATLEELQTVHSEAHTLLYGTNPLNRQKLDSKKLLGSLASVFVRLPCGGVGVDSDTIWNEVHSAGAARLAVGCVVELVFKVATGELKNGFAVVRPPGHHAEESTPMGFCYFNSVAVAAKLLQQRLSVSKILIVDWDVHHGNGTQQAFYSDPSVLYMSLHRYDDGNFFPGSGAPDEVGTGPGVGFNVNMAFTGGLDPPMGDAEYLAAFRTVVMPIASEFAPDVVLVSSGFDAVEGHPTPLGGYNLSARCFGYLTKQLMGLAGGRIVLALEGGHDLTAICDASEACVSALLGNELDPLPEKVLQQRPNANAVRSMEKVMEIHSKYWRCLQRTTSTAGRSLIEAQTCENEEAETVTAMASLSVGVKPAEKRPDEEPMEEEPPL

[6] = target: T2, Histone deacetylase 7 (Homo sapiens, UniProt Q8WUI4); assay: Inhibition of recombinant human N-terminal GST-tagged HDAC7 (518 to end residues) expressed in baculovirus infected Sf9 cells using fluorogenic HDAC 2A substrate preincubated for 5 mins followed by substrate addition and measured after 30 mins by fluorescence assay
T2 sequence (Q8WUI4 whole entry): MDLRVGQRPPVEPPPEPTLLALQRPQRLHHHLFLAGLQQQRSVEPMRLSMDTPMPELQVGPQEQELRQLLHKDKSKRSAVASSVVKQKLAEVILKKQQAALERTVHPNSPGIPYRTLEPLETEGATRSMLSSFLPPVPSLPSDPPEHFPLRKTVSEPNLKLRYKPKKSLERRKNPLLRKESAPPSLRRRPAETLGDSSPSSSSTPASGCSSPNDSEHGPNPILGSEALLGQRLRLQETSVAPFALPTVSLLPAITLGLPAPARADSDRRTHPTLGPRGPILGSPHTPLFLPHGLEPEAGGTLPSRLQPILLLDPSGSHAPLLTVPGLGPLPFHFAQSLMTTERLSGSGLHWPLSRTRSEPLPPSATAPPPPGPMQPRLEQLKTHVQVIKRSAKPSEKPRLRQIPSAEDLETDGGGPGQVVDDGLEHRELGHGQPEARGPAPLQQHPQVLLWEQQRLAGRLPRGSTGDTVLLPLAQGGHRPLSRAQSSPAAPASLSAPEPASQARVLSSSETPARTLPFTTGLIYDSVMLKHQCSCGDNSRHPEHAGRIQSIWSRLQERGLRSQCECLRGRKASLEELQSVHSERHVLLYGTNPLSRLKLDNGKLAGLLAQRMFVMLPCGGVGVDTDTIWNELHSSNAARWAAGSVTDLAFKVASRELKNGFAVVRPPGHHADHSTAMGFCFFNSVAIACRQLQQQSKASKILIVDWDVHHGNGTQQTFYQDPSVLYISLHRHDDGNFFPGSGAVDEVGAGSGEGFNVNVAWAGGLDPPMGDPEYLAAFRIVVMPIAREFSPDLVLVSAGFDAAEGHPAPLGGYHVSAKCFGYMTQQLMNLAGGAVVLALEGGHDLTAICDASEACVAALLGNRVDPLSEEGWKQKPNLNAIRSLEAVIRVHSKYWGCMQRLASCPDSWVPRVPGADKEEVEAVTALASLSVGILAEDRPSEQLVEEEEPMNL

[7] = target: Acetylcholinesterase (Homo sapiens, UniProt P22303); assay: Inhibition of recombinant human C-terminal 6His-tagged AChE (Glu32 to Leu614 residues) expressed in CHO cells using acetylthiocholine iodide as substrate preincubated for 5 mins measured after 15 mins by DTNB reagent based assay
Sequence of Acetylcholinesterase (P22303 whole entry): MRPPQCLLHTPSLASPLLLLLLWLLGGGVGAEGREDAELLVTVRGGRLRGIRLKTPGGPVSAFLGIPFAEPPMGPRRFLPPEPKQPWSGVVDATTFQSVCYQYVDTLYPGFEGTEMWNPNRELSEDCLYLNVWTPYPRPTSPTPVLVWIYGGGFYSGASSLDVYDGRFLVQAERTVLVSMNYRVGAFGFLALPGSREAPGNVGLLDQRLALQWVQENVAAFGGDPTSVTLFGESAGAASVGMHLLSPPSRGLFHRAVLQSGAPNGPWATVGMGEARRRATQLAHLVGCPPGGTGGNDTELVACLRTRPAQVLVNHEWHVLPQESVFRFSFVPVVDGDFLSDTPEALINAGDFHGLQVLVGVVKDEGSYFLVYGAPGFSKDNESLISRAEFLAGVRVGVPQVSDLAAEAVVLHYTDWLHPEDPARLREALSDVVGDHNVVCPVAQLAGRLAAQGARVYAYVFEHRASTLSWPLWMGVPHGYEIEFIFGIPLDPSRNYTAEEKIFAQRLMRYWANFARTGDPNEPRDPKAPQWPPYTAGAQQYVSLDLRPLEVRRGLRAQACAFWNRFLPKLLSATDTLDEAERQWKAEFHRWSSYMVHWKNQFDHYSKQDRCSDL
How it was run: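 Enzyme, compounds, acetylthiocholine iodide and DTNB diluted in 100 mM phosphate buffer pH 7.4. AChE was preincubated with the compound at varying concentrations for 5 min at 37 °C. The reaction was started with 1 mM ATCI solution and run 15 min at 37 °C. 2 mM DTNB solution was then added for 5 min. Absorbance read at 412 nm. IC50 set 0.1% DMSO wells as 100% and no-enzyme wells as 0%. Run in triplicate.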

[8] = target: T3, Amyloid-beta precursor protein (Homo sapiens, UniProt P05067); assay: Inhibition of amyloid beta (1 to 42) (unknown origin) self aggregation after 24 hrs by thioflavin-T fluorescence method
T3 sequence (P05067 whole entry): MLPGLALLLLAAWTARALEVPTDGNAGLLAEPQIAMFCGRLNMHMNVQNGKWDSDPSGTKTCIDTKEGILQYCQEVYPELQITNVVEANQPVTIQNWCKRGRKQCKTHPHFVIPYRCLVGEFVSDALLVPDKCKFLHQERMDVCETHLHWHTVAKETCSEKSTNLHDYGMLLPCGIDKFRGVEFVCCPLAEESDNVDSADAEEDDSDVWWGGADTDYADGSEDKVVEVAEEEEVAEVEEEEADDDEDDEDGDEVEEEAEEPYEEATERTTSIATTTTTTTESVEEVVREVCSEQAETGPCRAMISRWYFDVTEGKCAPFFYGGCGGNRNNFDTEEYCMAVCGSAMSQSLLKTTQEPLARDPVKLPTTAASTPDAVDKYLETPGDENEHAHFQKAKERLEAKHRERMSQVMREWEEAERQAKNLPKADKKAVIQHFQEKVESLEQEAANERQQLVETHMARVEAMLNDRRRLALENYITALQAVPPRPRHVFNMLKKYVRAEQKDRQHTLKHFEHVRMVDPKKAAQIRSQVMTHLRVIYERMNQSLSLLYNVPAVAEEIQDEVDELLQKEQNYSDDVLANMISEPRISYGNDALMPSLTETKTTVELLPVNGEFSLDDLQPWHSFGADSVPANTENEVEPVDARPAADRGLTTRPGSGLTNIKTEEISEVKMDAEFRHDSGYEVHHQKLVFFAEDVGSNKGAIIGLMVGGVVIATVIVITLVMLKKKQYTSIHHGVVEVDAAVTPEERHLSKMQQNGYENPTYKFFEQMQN
How it was run: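 ThT aggregation assay. Compound at varying concentrations combined with 10 µM Aβ1-42 (1 mM DMSO stock), 10 µM ThT, 1 mM EDTA in 50 mM phosphate buffer (150 mM NaCl, pH 7.4). Incubated 24 h at 37 °C with shaking at 700 rpm; fluorescence ex 440/em 486 nm. 0.1% DMSO wells = 100% aggregation; compound wells without Aβ = background. IC50 from triplicates.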

[9] = target: T3, Amyloid-beta precursor protein; assay: Disaggregation of self-induced amyloid beta (1 to 42) (unknown origin) preformed fibrils at 10 uM measured after 24 hrs by thioflavin-T fluorescence assay relative to control
How it was run: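 Aβ1-42 (10 µM) with 10 µM ThT and 1 mM EDTA in 50 mM phosphate buffer (150 mM NaCl, pH 7.4) pre-aggregated 24 h at 37 °C, 700 rpm; fluorescence read (ex 440/em 486 nm). Compound then added and incubated a further 24 h at 37 °C before re-reading. Disaggregation = (first − second reading)/first reading. Triplicate.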

[10] = Elimination rate constant in human liver microsomes at 1 uM preincubated for 3 mins followed by NADPH addition and measured up to 60 mins by LC-MS/MS analysis; type: ADME, Microsome; details: time <=63 min
How it was run: (§1)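 Mixed-gender human liver microsomes with test article at 1 µM final. Testosterone (5 µM) run separately as control. Mixture without cofactor equilibrated 3 min at 37 °C in a shaking water bath, then started with cofactor. Aliquots taken at 0, 10, 20, 30 and 60 min. CLint = k/P, where k is the elimination rate constant and P is the incubation protein concentration.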

[11] = Half life in human liver microsomes at 1 uM preincubated for 3 mins followed by NADPH addition and measured up to 60 mins by LC-MS/MS analysis; type: ADME, Microsome; details: time <=63 min; how it was run: as §1
[12] = Intrinsic clearance in human liver microsomes at 1 uM preincubated for 3 mins followed by NADPH addition and measured up to 60 mins by LC-MS/MS analysis; type: ADME, Microsome; details: 1 h, time <=63 min; how it was run: as §1

| Structure (SMILES) | IC50 [1] | IC50 [2] | IC50 [3] | IC50 [4] | IC50 [5] | IC50 [6] | IC50 [7] | IC50 [8] | inhibition [9] | k el at 1 h, 1 µM [10] | half-life at 1 µM [11] | CLint [12] |
| --- | --- | --- | --- | --- | --- | --- | --- | --- | --- | --- | --- | --- |
| O=C(Cc1ccc(Nc2c3ccccc3nc3ccccc23)cc1)NO | 6.42 µM | 2.07 µM | 0.074 µM | 1.66 µM | 26.6 µM | 1.94 µM | – | – | – | – | – | – |
| c1ccc2nc3ccccc3cc2c1 [ACRIDINE] | – | – | – | – | – | – | 6.84 µM | – | – | – | – | – |
| O=C(CCCCCCC(=O)Nc1ccccc1)NO [VORINOSTAT] | – | – | – | – | – | – | – | > 20 µM | 0% | – | – | – |
| COc1ccc2nc3cc(Cl)ccc3c(Nc3ccc(C(=O)NO)cc3)c2n1 | > 40 µM | 0.8 µM | 0.34 µM | 15.2 µM | > 40 µM | – | 9.25 µM | 34.9 µM | 53% | – | – | – |
| O=C(NO)c1cccc(Nc2c3ccccc3nc3ccccc23)c1 | 12.2 µM | > 40 µM | 4.69 µM | 20.8 µM | 29.4 µM | – | – | – | – | – | – | – |
| O=C(NO)c1ccc(Nc2ccnc3ccccc23)cc1 | 13.2 µM | 0.6 µM | 0.039 µM | 3.37 µM | > 40 µM | – | 0.83 µM | > 20 µM | 0% | – | – | – |
| O=C(NO)c1ccc(Nc2c3ccccc3nc3ccc(OCc4ccccc4)cc23)cc1 | 1.25 µM | 3.5 µM | 0.22 µM | 0.43 µM | 1.21 µM | 3.1 µM | 2.64 µM | 3 µM | 57% | – | – | – |
| COc1cc2nc3ccccc3c(Nc3ccc(C(=O)NO)cc3)c2c(OC)c1OC | 4.95 µM | 0.81 µM | 0.16 µM | 4.23 µM | 15.7 µM | 4.57 µM | 0.64 µM | 13 µM | 42% | – | – | – |
| C[C@]12CC[C@H]3[C@@H](CCC4=CC(=O)CC[C@@]43C)[C@@H]1CC[C@@H]2O [TESTOSTERONE] | – | – | – | – | – | – | – | – | – | 0.00045 s⁻¹ | 25.7 min | 54 µL/min/mg |
| O=C(NO)c1ccc(Nc2c3c(nc4ccccc24)CCCC3)cc1 | > 40 µM | > 40 µM | 3.55 µM | 17.5 µM | > 40 µM | > 40 µM | 1.97 µM | > 20 µM | 0% | – | – | – |
| O=C(NO)c1ccc(Nc2c3ccccc3nc3ccc(OC(F)(F)F)cc23)cc1 | 31.1 µM | 0.67 µM | 0.029 µM | 15.8 µM | 14.7 µM | – | 3.65 µM | 3.5 µM | 53% | – | – | – |
| O=C(NO)c1ccc(Nc2c3ccccc3nc3ccc(F)cc23)cc1 | 0.52 µM | 0.25 µM | 0.029 µM | 0.69 µM | 3.04 µM | – | 0.6 µM | > 20 µM | 38% | – | – | – |
| O=c1c(O)c(-c2ccc(O)cc2O)oc2cc(O)cc(O)c12 [MORIN] | – | – | – | – | – | – | – | 8.5 µM | – | – | – | – |
| O=C(CCc1ccc(Nc2c3ccccc3nc3ccccc23)cc1)NO | 29 µM | 0.1 µM | 0.14 µM | 2.58 µM | 7.06 µM | – | – | – | – | – | – | – |
